Scp1 inh = blocks human Scp-1 phosphatase activity | AID 493091 | Recombinant Scp1, phosphopeptide, malachite green phosphate absorbance | hit rate 0.88% among 340,000 | inhibition, % at 20 µM | Q9GZU7;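 active means inhibition above about 50% at 20 µM, limit read from the data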
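assay system = SCP-1 phosphatase catalytic domain, residues 76-261 | buffer or medium = 50 mM Tris acetate pH 5.5, 0.005% Tween-20, 10 mM MgCl2 | incubation = enzyme reaction 45 min at room temperature, colour 5 min, stabilisation 30 min | signal = Phosphate-binding colour reagent, absorbance read at 630 nm | measure = % inhibition at 20 µM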
STEP block = STEP (human) phosphatase inhibition. P54829. recombinant STEP, OMFP fluorogenic substrate, fluorescence. inhibition, % at 20 µM. hit rate 0.25% among 360,000. AID 588621;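 active means inhibition at 20 µM, scaled per plate between control wells, above about 37%, limit read from the data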
Target sequence (P54829 whole entry, looked up): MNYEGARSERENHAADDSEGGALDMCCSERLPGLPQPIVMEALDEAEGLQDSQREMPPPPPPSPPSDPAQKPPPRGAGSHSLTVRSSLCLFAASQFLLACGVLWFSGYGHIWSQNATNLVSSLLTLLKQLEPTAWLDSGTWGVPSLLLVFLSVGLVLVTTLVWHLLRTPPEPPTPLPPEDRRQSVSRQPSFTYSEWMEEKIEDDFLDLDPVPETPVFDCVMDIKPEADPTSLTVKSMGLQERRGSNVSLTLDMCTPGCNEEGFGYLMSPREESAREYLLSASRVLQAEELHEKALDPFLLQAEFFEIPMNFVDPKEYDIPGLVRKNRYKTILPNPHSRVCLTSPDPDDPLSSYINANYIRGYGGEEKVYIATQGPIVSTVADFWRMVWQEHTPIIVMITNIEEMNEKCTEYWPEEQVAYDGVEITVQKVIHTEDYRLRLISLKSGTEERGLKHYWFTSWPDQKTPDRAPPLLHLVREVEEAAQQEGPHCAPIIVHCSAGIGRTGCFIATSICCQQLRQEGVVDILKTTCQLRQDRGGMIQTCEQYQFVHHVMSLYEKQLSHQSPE
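Material: STEP (striatal-enriched tyrosine phosphatase) enzyme, cell-free; Compound dosing: 20 µM single dose in 1% DMSO; Technique: fluorescence read at 480 nm ex / 540 nm em; Times: reaction 20 min, ambient temperature; Medium: 50 mM Bis-Tris pH 6.0 with 2.5 mM DTT and 0.005% Tween 20; Also added: OMFP at 25 µM.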
HKDC1 inhibitor = HKDC1 (human) hexokinase inhibition | AID 493160 | Q2TB90 | inhibition, % at 20 µM | recombinant HKDC1, G6PDH/diaphorase resazurin coupled fluorescence | hit rate 0.16% among 340,000;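 active means inhibition above about 35% when tested at 20 µM, limit read from the data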
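Test system: recombinant HKDC1 (HK5) hexokinase enzyme, produced in-house / Doses: 20 µM test compound, 1% DMSO / Timing: 90 min, room temperature / Detection: G6PDH/diaphorase-coupled fluorescence, 1 mM NADP, 100 µM resazurin, 525/613 nm / Control set: DMSO wells with and without enzyme mix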
DNMT1 inh = blocks human DNA methyltransferase DNMT1; hit rate 0.83% among 360,000; AID 588458; DNMT1 molecular beacon, Hinp1I cleavage, fluorescence; inhibition (reported as % activation of signal), % at 10 µM; in the data active means inhibition above about 50%
SUMO1-SIM PPI = modulators of human SUMO1-mediated protein-protein interactions. SUMO1 binding to a labelled peptide, TR-FRET, 1 h. hit rate 0.33% among 360,000. AID 602429. inhibition, % at 20 µM. P63165; in the data active means inhibition above about 37%
LMPTP block = LMPTP (human) inhibition | hit rate 0.22% among 360,000 | inhibition, % at 20 µM | P24666 | recombinant LMPTP-A, OMFP fluorogenic substrate, fluorescence intensity;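 active means compounds that cut the enzyme signal by at least half of the control window in the single-dose screen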
Target sequence (P24666 whole entry, looked up): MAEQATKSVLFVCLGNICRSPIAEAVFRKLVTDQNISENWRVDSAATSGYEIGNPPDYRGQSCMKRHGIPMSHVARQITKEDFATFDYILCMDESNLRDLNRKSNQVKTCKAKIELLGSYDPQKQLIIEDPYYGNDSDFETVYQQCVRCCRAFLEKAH
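Assay system: LMPTP-A enzyme. Input: 0.625 nM LMPTP-A final. Probe or stimulus: 400 µM OMFP. Compound dosing: single 20 µM dose. Schedule: 50 min dark incubation at room temperature. Detection: fluorescence intensity of OMFP turnover product. Read-out: percent inhibition versus substrate-only and uninhibited controls. Benchmarks: no-enzyme low control, uninhibited high control.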
DNMT1 interf DR = counter-screen for DNMT1 inhibitors: spectral interference, dose response | shares compounds with DNMT1 inh | 200 tested, under 10 active | molecular beacon fluorescence | IC50, µM; call rule not given here
DNMT1 confirm = DNMT1 inhibition confirmation, single concentration; shares compounds with DNMT1 inh; DNMT1 molecular beacon HinP1I cleavage, fluorescence; inhibition, % at 10 µM; hit rate 8% among 2,300; AID 602385;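 active means average inhibition of at least 30% in the single-concentration confirmation test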
Beacon interf = shows spectral interference in the DNMT1 beacon assay; activation (fluorescence interference), % at 10 µM; DNMT1 molecular beacon spectral interference counterscreen, fluorescence 485/520; shares compounds with DNMT1 inh; AID 602387; hit rate 1% among 2,300;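 active means activation of at least 30% at 10 µM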;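 further: DNMT1 catalytic domain with a HinP1I cleavage step and a FAM/dabcyl DNA beacon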
A number is an active result; . = inactive; / = no result given. In the library only some 1.8% were active in any assay of this set; here they are far more common.

SMILES | Scp1 inh | STEP block | HKDC1 inhibitor | DNMT1 inh | SUMO1-SIM PPI | LMPTP block | DNMT1 confirm | Beacon interf | others
O=C(CCCN1C(=O)/C(=C/c2ccco2)SC1=S)Nc1ccccc1C(=O)O | 69 | 48 | . | 86 | 75 | . | . | .
COCCCN1C(=O)C(CC(=O)NCc2cccs2)CC(C(=O)N2CCCCCC2)=C1C (centres undefined) | / | / | / | / | . | . | / | /
C[C@@H]1CNC(=O)c2c(C(=O)N[C@@H](Cc3c[nH]c4ccccc34)C(=O)OC(C)(C)C)ncn21 | / | . | / | . | . | . | / | /
O=C(Nc1ccc2oc(-c3ccccc3Cl)nc2c1)c1ncn[nH]1 | . | . | . | . | . | . | / | /
CN(C)c1ncnc2c1ncn2[C@H]1CN(Cc2ccc(-c3ccccc3)cc2)C[C@@H](CO)O1 | / | . | / | . | . | . | / | /
CCOc1ccc(Br)cc1/C=N/O | . | . | . | . | . | . | / | /
O=C(Nc1ccc2oc(-c3cccc4ccccc34)nc2c1)c1ncn[nH]1 | . | . | . | 66.5 | . | . | . | .
Cc1ccc(S(=O)(=O)NC(=O)NC2=NC(C)(C)N(c3ccc(Cl)c(Cl)c3)C(N)=N2)cc1 | / | . | / | . | . | . | / | /
CCCC(=O)Nc1ccc(-c2nc3cc(C)c(C)cc3o2)cc1 | . | . | . | 55.6 | . | . | . | .
CCOC(=O)N1CCC(NS(=O)(=O)c2ccc3c(c2)oc(=O)n3C)CC1 | . | . | . | 53 | . | . | . | .
CNc1ccc(Br)cc(C(=O)/C=C/c2ccc3c(c2)OCO3)c1=O | . | . | . | 65.2 | . | . | . | .
C=CCc1cccc(C=Nc2c[nH]c(=O)[nH]c2=O)c1O | . | . | . | 71.6 | . | . | . | .
O=[N+]([O-])c1ccc(-c2cc(-c3ccc(Cl)cc3)n[nH]2)cc1 | . | . | . | 91.0 | 46.9 | . | . | .
O=C(CCN1C(=O)/C(=C/c2ccco2)SC1=S)Nc1ccc(O)cc1C(=O)O | 64 | . | . | 71 | 40 | . | . | .
O=C(O)c1ccc(N/N=C/C=C/c2ccc([N+](=O)[O-])o2)cc1 | 57.5 | 43.4 | . | 72.2 | . | . | . | .
N#Cc1c(N)n(C2OC(CO)C(O)C2O)c2ncnc(N)c12 (centres undefined) | . | . | . | . | . | . | / | /
COc1cc(NS(=O)(=O)c2ccc(NC(=S)NC(C)=O)cc2)nc(OC)n1 | . | . | . | 53.8 | . | . | . | .
CC(=NNC(=O)COc1cccc(C)c1)c1cccnc1 | . | . | . | 79.8 | . | . | . | .
O=C(CNC(=O)c1ccc(Br)cc1)N=Nc1c(O)[nH]c2ccc([N+](=O)[O-])cc12 | . | . | . | . | . | . | / | /
O=C(NNC(=O)c1ccccc1Cl)c1ccc(-n2cncn2)c([N+](=O)[O-])c1 | . | . | . | . | . | . | / | /
CCNc1ccc(Br)cc(C(=O)/C=C/c2ccc(Cl)cc2Cl)c1=O | . | . | . | 70 | . | . | . | .
COc1ccc(C(=O)Nc2ccccc2C(=O)Nc2cccc(C)n2)cc1 | . | . | . | 83 | . | . | . | .
CCOC(=O)C1=CCN(S(=O)(=O)c2ccc(Cl)cc2)C1c1cccc(C)c1 (centres undefined) | / | . | / | . | . | . | / | /
COc1ccc(C)cc1NC(=O)CCc1ccc(S(=O)(=O)N2CCOCC2)cc1 | . | . | . | . | . | . | / | /
O=C1/C(=C/c2ccco2)SC(=S)N1CC1CCCO1 (centres undefined) | 63 | 47 | . | 71 | . | . | . | .
SMILES | Scp1 inh | STEP block | HKDC1 inhibitor | DNMT1 inh | SUMO1-SIM PPI | LMPTP block | DNMT1 confirm | Beacon interf | others
Cc1noc(C)c1COc1ccccc1C(=O)N(C)CC(=O)Nc1ccc(F)cc1 | . | . | . | . | . | . | / | /
Cc1ccc(C(=O)Nc2cccc(C(F)(F)F)c2)cc1Nc1cncnc1 | . | . | . | . | . | . | / | /
CCn1c2ccccc2c2cc(CN3CCN(S(=O)(=O)Cc4ccccc4)CC3)ccc21 | . | . | . | 60 | . | . | . | .
COc1ccccc1CCNC(=O)c1cc(-c2ccccn2)nc2ccccc12 | . | . | . | . | . | . | / | /
COc1ccc(NC(=O)C2(C)Cc3c(-c4ccc(N(C)C)cc4)ccnc3O2)cc1 (centres undefined) | / | . | / | . | . | . | / | /
O=C(CN1C(=O)NC2(CCCCCC2)C1=O)Nc1ccc(Cl)cc1Cl | . | . | . | . | . | . | / | /
Cc1ccc2cc(NC(=O)C3(C)CCN3C(C)C)ccc2n1 (centres undefined) | / | . | / | . | . | . | / | /
COC(=O)c1cc(C#N)c(=O)[nH]c1C | . | . | . | 89 | . | . | . | .
COc1ccc(NC(=O)c2cc(C3CCCCN3S(=O)(=O)c3cn(C)cn3)on2)c(C)c1 (centres undefined) | / | . | / | . | . | . | / | /
COc1cc(OC)c(OC)cc1CN1CCN(Cc2ccco2)CC1 | . | . | . | . | . | . | / | /
CNc1cccccc1=S | . | . | . | 84.5 | . | 58.1 | . | .
NS(=O)(=O)c1ccc(N/C=C\C(=O)c2ccc3ccccc3c2)cc1 | . | . | . | 88.1 | . | . | . | .
CC(C)Nc1nc(Nc2ccc(F)cc2)c2sccc2n1 | / | . | / | . | . | . | / | /
Cc1cc(C)c(NC(=O)CSc2nc(COc3ccccc3)nc3ccccc23)c(C)c1 | . | . | . | 70 | . | . | . | .
NC(=O)c1nc[nH]c1C(=O)Nc1cccc(C(F)(F)F)c1 | . | . | . | . | . | . | / | /
CCOC(=O)c1cc(-c2ccc([N+](=O)[O-])cc2)nc2c1c(=O)[nH]c(=O)n2Cc1ccccc1 | . | . | . | 86 | . | . | . | .
O=C(/C=C/c1ccco1)Nc1ccccc1C(=O)O | 54 | . | . | 80 | . | . | . | .
O=C(N/N=C/c1ccco1)c1cc2ccccc2o1 | . | . | . | . | . | . | / | /
Cc1cc[n+](CC(=O)c2cccc([N+](=O)[O-])c2)c2ccccc12 | . | . | . | 52.9 | . | . | 42.6 | . | DNMT1 interf DR=.

Assay outcomes (PubChem BioAssay)
